Measured values: ChEMBL document CHEMBL1158534, “Antimicrobial activity of tryptanthrins in Escherichia coli” (J Med Chem, 2010)
≈ marks a conversion by molar mass, not a printed value. Calls of active or inactive are those of the source. The calls are words filed in the database; no cut-off is given here.

How the values were obtained:
Escherichia coli [1] = assay: Antibacterial activity against Escherichia coli AS19 assessed as growth inhibition at 10 ug/ml after 4 hrs; type: functional, organism-based
Escherichia coli [2] = assay: Antibacterial activity against Escherichia coli AS19 after 4 hrs; type: functional; conditions: AS19, 4 h
Escherichia coli [3] = assay: Mutagenic activity in Escherichia coli assessed as induction of frame shift mutation
Escherichia coli [4] = assay: Antibacterial activity against Escherichia coli AS19 at 10 ug/ml after 3 days in presence of M9 buffer; type: functional, organism-based
Outline: (§1)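 Overnight LB culture of AS19 (pBRF14C) diluted to 10⁵-10⁶ cells/mL in M9 buffer (NH4Cl, Na2HPO4, KH2PO4); tryptanthrins at final 0.05-10 μg/mL (0.2-40 μM), 37 °C up to 72 h. Samples at ~12 h intervals plated on LB + ampicillin, counted after 24 h; surviving fraction relative to untreated M9 cells; duplicate samples, 4-8 repetitions.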

[5] = molecular target: T1, DNA topoisomerase 1 (Homo sapiens) (UniProt P11387); assay: Inhibition of human topoisomerase 1-mediated relaxation of circular DNA
T1 sequence (whole entry): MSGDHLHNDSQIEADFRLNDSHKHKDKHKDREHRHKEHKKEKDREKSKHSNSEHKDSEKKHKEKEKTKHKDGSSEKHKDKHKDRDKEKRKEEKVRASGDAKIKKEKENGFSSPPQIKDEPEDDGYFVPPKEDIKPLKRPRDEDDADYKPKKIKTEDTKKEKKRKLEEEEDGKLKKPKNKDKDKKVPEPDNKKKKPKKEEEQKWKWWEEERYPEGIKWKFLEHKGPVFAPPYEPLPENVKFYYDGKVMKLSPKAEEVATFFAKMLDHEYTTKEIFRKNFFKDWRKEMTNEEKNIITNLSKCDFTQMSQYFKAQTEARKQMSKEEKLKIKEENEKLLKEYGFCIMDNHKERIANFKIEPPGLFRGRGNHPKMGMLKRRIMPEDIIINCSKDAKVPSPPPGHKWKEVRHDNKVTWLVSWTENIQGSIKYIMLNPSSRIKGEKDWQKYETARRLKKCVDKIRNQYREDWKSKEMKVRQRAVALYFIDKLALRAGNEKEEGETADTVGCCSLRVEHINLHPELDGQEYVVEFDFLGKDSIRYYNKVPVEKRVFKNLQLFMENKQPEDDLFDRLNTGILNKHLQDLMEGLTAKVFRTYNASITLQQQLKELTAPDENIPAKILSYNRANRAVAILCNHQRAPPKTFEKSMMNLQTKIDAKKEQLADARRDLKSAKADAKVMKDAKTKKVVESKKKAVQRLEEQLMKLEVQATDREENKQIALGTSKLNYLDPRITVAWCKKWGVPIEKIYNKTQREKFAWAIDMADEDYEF
Outline: (§2)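 Relaxation assay: 0.25 μg pGEM-3Z (2743 bp, CsCl-purified) with 1 U human topoisomerase I in 10 mM Tris pH 7.9, 150 mM NaCl, 0.1 mM spermidine, 5% glycerol, tryptanthrin 10-100 μg/mL, 2 h 37 °C (or pre-relaxed 1 h, then drug 1-2 h). Stopped with sarkosyl; 1.5% agarose ± 2 μg/mL chloroquine, 50 V 3-4 h, ethidium stain; drugs bound = (Ldrug−Lo)×360°/28°.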

Escherichia coli [6] = assay: Antibacterial activity against Escherichia coli AS19 at 0.5 to 10 ug/ml after 3 days in presence of M9 buffer; type: functional, organism-based; conditions: 0.05 to 10 ug/ml, in the assay text read “0.05 to 10 ug/ml” for “0.5 to 10 ug/ml”; outline: as §1
Escherichia coli [7] = assay: Antibacterial activity against Escherichia coli AS19 in presence of 360 nm light; type: functional, organism-based
Escherichia coli [8] = assay: Antibacterial activity against Escherichia coli AS19 at 0.4 ug/ml after 3 days in presence of M9 buffer; type: functional, organism-based; outline: as §1
Escherichia coli [9] = assay: Antibacterial activity against Escherichia coli AS19 at 0.6 to 2 ug/ml; type: functional, organism-based
Escherichia coli [10] = assay: Antibacterial activity against Escherichia coli AS19 assessed as cell viability at 10 ug/ml after 20 to 24 hrs; type: functional
Outline: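 LB growth assay with AS19 (pBRF14C) at 37 °C with shaking; after 20-24 h exposure, dilutions in M9 buffer plated (200-400 cells) on LB + 30 μg/mL ampicillin, colonies counted after 24 h at 37 °C; viability = treated cells/mL divided by untreated cells/mL.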

Escherichia coli [11] = assay: Antibacterial activity against Escherichia coli AS19 at 0.01 ug/ml; type: functional, organism-based
Escherichia coli [12] = assay: Antibacterial activity against Escherichia coli AS19 at 2.5 to 20 ug/ml after 4 hrs; type: functional, organism-based
Escherichia coli [13] = assay: Antibacterial activity against Escherichia coli AS19 at 0.1 ug/ml; type: functional, organism-based
Escherichia coli [14] = assay: Antibacterial activity against Escherichia coli AS19 at 1 ug/ml after 4 hrs; type: functional, organism-based
[15] = molecular target: T1, DNA topoisomerase 1 (Homo sapiens); assay: Inhibition of human topoisomerase 1-mediated relaxation of circular DNA at 100 ug/ml; outline: as §2

Compound | growth inhibition (GI) (Escherichia coli [1]) | GI50 (Escherichia coli [2]) | Activity (Escherichia coli [4]) | Activity (Escherichia coli [7]) | also measured
O=C1c2ccccc2-n2c1nc1ncccc1c2=O | Active | 1.3 µg/mL (≈ 5.22 µM) | Active |  | fold change (FC) (Escherichia coli [3]): 22; inhibition [5]: inactive; Activity (Escherichia coli [6]): Active
O=Nc1c2ccccc2n2c(O)c3ccccc3nc12 |  |  |  | inactive | 
O=C1c2cc(F)ccc2-n2c1nc1ccccc1c2=O |  |  |  |  | Activity (Escherichia coli [8]): Active
O=C1c2ccccc2-n2c1nc1nccnc1c2=O | Active | 1.5 µg/mL (≈ 5.99 µM) | Active | Active | Activity (Escherichia coli [9]): Active
O=c1c2ccccc2nc2n1-c1ccc(F)cc1/C2=N\O |  |  | Active | inactive | 
O=C1c2cc(Br)ccc2-n2c1nc1ccccc1c2=O |  |  |  |  | Activity (Escherichia coli [8]): Active
O=C1c2cc(F)ccc2-n2c1nc1ncccc1c2=O | Active | 0.6 µg/mL (≈ 2.25 µM) | Active |  | Activity (Escherichia coli [10]): 15%; Activity (Escherichia coli [11]): inactive; Activity (Escherichia coli [12]): Active; Activity (Escherichia coli [13]): inactive; fold change (FC) (Escherichia coli [3]): 4; Activity (Escherichia coli [14]): Active
O=c1c2cccnc2nc2n1-c1ccccc1/C2=N\O |  |  |  | inactive | 
O=C1c2ccccc2-n2c1nc1ccccc1c2=O [TRYPTANTHRIN] | Active | 2.25 µg/mL (≈ 9.06 µM) |  |  | 
O=C1c2cc([N+](=O)[O-])ccc2-n2c1nc1ccccc1c2=O | Active | 0.6 µg/mL (≈ 2.05 µM) |  |  | inhibition [15]: inactive
